Results on 14 molecules are retold here after ChEMBL document CHEMBL1806454, “8-Aryl- and alkyloxycaffeine analogues as inhibitors of monoamine oxidase” (Eur J Med Chem, 2011).

What is called Ki is a measure of affinity in units of concentration, obtained from inhibition or displacement. Usually IC50 stands for the concentration that gives 50% inhibition.

One data set is filed under the species Homo sapiens. Description: Selectivity index, ratio of Ki for recombinant human MAOB to Ki for recombinant human MAOA. An outline of the steps:
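Recombinant human MAO-A and MAO-B in insect-cell microsomes (0.0075 mg/mL), kynuramine 45 µM (A) or 30 µM (B), inhibitor 0–100 µM, 9 concentrations, DMSO 4% final, K-phosphate 100 mM pH 7.4 isotonic with KCl, 37 °C 20 min. NaOH stop, 4-hydroxyquinoline fluorescence (ex 310/em 400 nm). Duplicate IC50 fits converted to Ki; SI = Ki(MAO-B)/Ki(MAO-A).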

Data set [1] addresses T1, Amine oxidase [flavin-containing] A (Homo sapiens, UniProt P21397).
T1 sequence (P21397 whole entry): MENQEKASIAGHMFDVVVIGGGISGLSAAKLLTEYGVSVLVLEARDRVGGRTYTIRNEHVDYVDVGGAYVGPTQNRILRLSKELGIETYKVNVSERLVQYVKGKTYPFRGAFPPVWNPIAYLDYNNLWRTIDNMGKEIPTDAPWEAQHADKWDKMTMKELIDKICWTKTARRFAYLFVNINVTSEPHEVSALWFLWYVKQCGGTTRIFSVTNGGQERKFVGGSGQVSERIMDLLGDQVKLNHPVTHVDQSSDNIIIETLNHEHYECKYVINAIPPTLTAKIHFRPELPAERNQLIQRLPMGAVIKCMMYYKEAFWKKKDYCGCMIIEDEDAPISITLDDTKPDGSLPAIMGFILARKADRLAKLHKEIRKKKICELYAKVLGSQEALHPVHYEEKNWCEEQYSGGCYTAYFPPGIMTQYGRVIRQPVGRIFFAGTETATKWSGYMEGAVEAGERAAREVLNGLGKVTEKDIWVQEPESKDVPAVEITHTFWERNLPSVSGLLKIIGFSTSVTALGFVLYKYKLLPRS
Description: Competitive inhibition of human recombinant MAOA expressed in baculovirus infected insect cell microsomes using kynuramine as substrate assessed as 4-hydroxyquinoline formation per min per mg protein by Lineweaver-Burk plot analysis. The arrangement: species or system Microsome.

The target of data set [2] is T1, Amine oxidase [flavin-containing] A. Briefly: Inhibition of recombinant human MAOA expressed in baculovirus infected insect cell microsomes using kynuramine as substrate assessed as formation of 4-hydroxyquinoline after 20 mins by fluorescence spectrophotometry. On the set-up: species or system Microsome.
Data set [3] has as its target T2, Amine oxidase [flavin-containing] B (Homo sapiens, UniProt P27338).
T2 sequence (P27338 whole entry): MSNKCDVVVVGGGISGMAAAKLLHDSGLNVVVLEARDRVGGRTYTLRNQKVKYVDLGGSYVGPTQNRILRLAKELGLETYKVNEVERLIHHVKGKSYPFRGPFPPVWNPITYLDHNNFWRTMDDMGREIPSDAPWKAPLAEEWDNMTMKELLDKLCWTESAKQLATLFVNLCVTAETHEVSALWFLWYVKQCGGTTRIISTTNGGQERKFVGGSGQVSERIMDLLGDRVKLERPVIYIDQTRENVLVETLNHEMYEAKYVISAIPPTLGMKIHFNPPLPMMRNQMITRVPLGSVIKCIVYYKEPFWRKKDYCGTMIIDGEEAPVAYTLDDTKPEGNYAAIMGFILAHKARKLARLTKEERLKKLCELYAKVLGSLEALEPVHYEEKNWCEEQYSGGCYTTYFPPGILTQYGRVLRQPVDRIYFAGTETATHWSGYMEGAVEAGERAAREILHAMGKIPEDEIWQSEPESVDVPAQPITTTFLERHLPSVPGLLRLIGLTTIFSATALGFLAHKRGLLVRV
Briefly: Competitive inhibition of human recombinant MAOB expressed in baculovirus infected insect cell microsomes using kynuramine as substrate assessed as 4-hydroxyquinoline formation per min per mg protein by Lineweaver-Burk plot analysis. On the set-up: species or system Microsome.

The target in data set [4] is T2, Amine oxidase [flavin-containing] B. Description: Inhibition of recombinant human MAOB expressed in baculovirus infected insect cell microsomes using kynuramine as substrate assessed as formation of 4-hydroxyquinoline after 20 mins by fluorescence spectrophotometry. On the set-up: species or system Microsome.
The target is the same in data set [5]. Briefly: Ratio of 8-benzyloxycaffeine IC50 to compound IC50 for recombinant human MAOB expressed in baculovirus infected insect cell microsomes. On the set-up: species or system Microsome.

For `Cn1c(=O)c2c(nc(OCCOc3ccc(Br)cc3)n2C)n(C)c1=O`, the Ratio Ki in the data set listed under Homo sapiens amounted to 0.207. Moreover, the inhibition constant (Ki) in data set [1] is 1.18 µM; in data set [2], 0.58 µM; in data set [3], 0.088 µM; in data set [4], 0.12 µM. Also, the results for the IC50 in data set [2] and in data set [4] were 1.65 µM and 0.166 µM, respectively.
`CC(C)CCCCOc1nc2c(c(=O)n(C)c(=O)n2C)n1C`: the Ratio Ki in the data set listed under Homo sapiens came to 0.053. For the same molecule, in data set [2], the concentration for half-maximal inhibition (IC50) is 15.2 µM and the Ki came out at 5.31 µM. In addition, in data set [4], the half-maximal inhibitory concentration (IC50) was determined as 0.381 µM and the inhibition constant (Ki) is 0.28 µM.
Taken in the same sequence, the figures for `Cn1c(=O)c2c(nc(OCCOc3ccccc3)n2C)n(C)c1=O` were 0.0036, 20.4 µM, 77.1 µM, 0.383 µM and 0.28 µM.
Taken in the same sequence, the figures for `Cn1c(=O)c2c(nc(OCC3CC=CCC3)n2C)n(C)c1=O` (stereo not given) were 0.45, 13.8 µM, 4.81 µM, 2.99 µM and 2.19 µM.
As to `Cn1c(=O)c2c(nc(OCC3CCCC3)n2C)n(C)c1=O`, in the data set filed under Homo sapiens, the Ratio Ki amounted to 1.46. The IC50 was 22.8 µM in data set [2] and 15.9 µM in data set [4]. The values for the inhibitory constant (Ki) in data set [2] and in data set [4] were 7.98 µM and 11.6 µM, respectively.
On to `Cn1c(=O)c2c(nc(OCc3ccc(Br)cc3)n2C)n(C)c1=O`, for which, in the data set listed under Homo sapiens, the Ratio Ki is 0.099. In data set [2], the IC50 is 1.3 µM and the inhibition constant Ki turned out to be 0.46 µM. In addition, in data set [5], the “Ratio IC50” value is on record as 27. In data set [4], the 50% inhibitory concentration (IC50) came to 0.062 µM and the Ki turned out to be 0.045 µM.
`Cn1c(=O)c2c(nc(OCCOc3ccc(Cl)cc3)n2C)n(C)c1=O`: the Ki in data set [2] came out at 0.64 µM.
Turning to `Cn1c(=O)c2c(nc(OCCOCc3ccccc3)n2C)n(C)c1=O`, in the data set listed under Homo sapiens, the Ratio Ki is 0.047. Besides, in data set [2], the half-inhibitory concentration (IC50) turned out to be 168 µM and the Ki is 58.7 µM. Moreover, in data set [4], the concentration for half-maximal inhibition (IC50) worked out at 3.77 µM and the Ki came to 2.76 µM.
Taken in the same sequence, the figures for `Cn1c(=O)c2c(nc(OCCCc3ccccc3)n2C)n(C)c1=O` were 0.019, 69.3 µM, 24.3 µM, 0.615 µM and 0.45 µM.
For `Cn1c(=O)c2c(nc(OCc3ccc(Cl)cc3)n2C)n(C)c1=O`, the Ratio Ki in the data set filed under Homo sapiens was found to be 0.1. In addition, in data set [2], the concentration for half-maximal inhibition (IC50) came to 1.34 µM and the inhibitory constant (Ki) was 0.47 µM. Besides, the “Ratio IC50” value in data set [5] was 27. Moreover, in data set [4], the IC50 is 0.065 µM and the inhibitory constant (Ki) came to 0.048 µM.
Take `Cn1c(=O)c2c(nc(OCC3CCCCC3)n2C)n(C)c1=O`: the Ratio Ki in the data set listed under Homo sapiens came out at 0.16. For the same molecule, in data set [2], the IC50 is 18.4 µM and the Ki turned out to be 6.45 µM. In addition, in data set [4], the IC50 turned out to be 1.36 µM and the inhibition constant Ki is 1 µM.
For `CC(C)CCOc1nc2c(c(=O)n(C)c(=O)n2C)n1C`, in the data set listed under Homo sapiens, the Ratio Ki was 1.08. In addition, in data set [2], the IC50 came to 27.3 µM and the inhibition constant (Ki) came out at 9.57 µM. Further, in data set [4], the half-maximal inhibitory concentration (IC50) was 14.1 µM and the inhibition constant (Ki) amounted to 10.3 µM.
Taken in the same sequence, the figures for `Cn1c(=O)c2c(nc(Oc3ccccc3)n2C)n(C)c1=O` were 0.3, 75.2 µM, 26.3 µM, 10.7 µM and 7.84 µM.
Taken in the same sequence, the figures for `Cn1c(=O)c2c(nc(OCCc3ccccc3)n2C)n(C)c1=O` were 0.39, 15.9 µM, 5.57 µM, 2.94 µM and 2.16 µM.
